Laboratory results: ChEMBL document CHEMBL1131482 (J Med Chem, 1998)
pEC50: −log10 of the molar value. Calls of active or inactive are those of the source.

Assays:
Mus musculus [1] = experiment: MNTD:Maximal nontoxic dose of the compound, done on mouse; sc; type: functional
Outline: (§1)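 Male Swiss-Webster mice dosed sc. The value is the highest dose causing no visible behavioural change (tremors, convulsions, hypomotility etc.), so that treated mice could not be told apart from untreated ones. Behaviour was scored by the Irwin method in groups of at least 10 animals.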

Mus musculus [2] = experiment: MAD: minimal dose able to induce a statistically significant increase of the pain threshold, done on mouse; sc; IA = inactive; type: functional, organism-based
Outline: (§2)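 Mouse hot plate test (52.5 ± 0.1 °C, 45 s cutoff) after sc dosing, in male Swiss-Webster mice. The value is the lowest dose giving a statistically significant rise in pain threshold. Dunnett's two-tailed test compared treated mice at maximum reaction time with pretest time, P < 0.05.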

Mus musculus [3] = experiment: Licking latency was measured after 15 min treatment (at dose=10 mg/kg) by using mouse hot plate test; type: functional
Outline: (§3)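 Male Swiss-Webster mice (22-28 g), 23 ± 1 °C, 12-h light/dark cycle, food and water ad libitum. Hot plate at 52.5 ± 0.1 °C with licking latency as read-out and 45 s cutoff. Mice with pre-drug latency below 12 or over 18 s were rejected. Compounds given sc, 5-12 mice per test. Significance was assessed by Dunnett's two-tailed test, P < 0.05.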

Mus musculus [4] = experiment: Licking latency was measured after 45 min treatment (at dose=10 mg/kg) by using mouse hot plate test; type: functional; outline: as §3
Mus musculus [5] = experiment: Licking latency was measured after 45 min treatment (at dose=50 mg/kg) by using mouse hot plate test; type: functional; outline: as §3
Mus musculus [6] = experiment: Licking latency was measured before treatment (at dose=10 mg/kg) by using mouse hot plate test; type: functional; outline: as §3
Mus musculus [7] = experiment: Licking latency was measured before treatment (at dose=50 mg/kg) by using mouse hot plate test; type: functional
Outline: (§4)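 Male Swiss-Webster mice (22-28 g), 23 ± 1 °C, 12-h light/dark cycle. Hot plate at 52.5 ± 0.1 °C. Mice with pre-drug licking latency below 12 s or over 18 s were rejected. Cutoff 45 s. Compound given sc; latency read before dosing and at 15, 30 and 45 min. 5-12 mice per test.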

Mus musculus [8] = experiment: Licking latency was measured after 15 min treatment (at dose=50 mg/kg) by using mouse hot plate test; type: functional; outline: as §3
Mus musculus [9] = experiment: Licking latency was measured after 30 min treatment (at dose=10 mg/kg) by using mouse hot plate test; type: functional; outline: as §3
Mus musculus [10] = experiment: Licking latency was measured after 30 min treatment (at dose=50 mg/kg) by using mouse hot plate test; type: functional; outline: as §3
Mus musculus [11] = experiment: MAD: minimal dose able to induce a statistically significant increase of the pain threshold, done on mouse; sc; type: functional; outline: as §2
Mus musculus [12] = experiment: Licking latency was measured after 15 min treatment (at dose=25 mg/kg) by using mouse hot plate test (*P<0.01); type: functional; outline: as §3
Mus musculus [13] = experiment: Licking latency was measured after 45 min treatment (at dose=25 mg/kg) by using mouse hot plate test (*P<0.05); type: functional; outline: as §3
Mus musculus [14] = experiment: Licking latency was measured before treatment (at dose=25 mg/kg) by using mouse hot plate test; type: functional; outline: as §3
Mus musculus [15] = experiment: Licking latency was measured after 30 min treatment (at dose=25 mg/kg) by using mouse hot plate test(*P<0.05); type: functional; outline: as §3
Mus musculus [16] = species on record: Mus musculus; experiment: Analgesic efficacy is expressed as percentage of that epibatidine, done on mouse.; type: functional
Mus musculus [17] = species on record: Mus musculus; experiment: Analgesic efficacy is expressed as percentage of that morphine, done on mouse.; type: functional
IMR-32 [18] = experiment: Cholinergic interactions was measured with FLIPR device on cells of IMR-32 human neuroblastoma clonal line and given as Intrinsic activity; type: functional
Outline: (§5)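 Cells were plated on poly(ethylenimine)-coated plates and used about 72 h later. Loading was Fluo-3 AM for 1 h at 37 °C, followed by washes in Hepes-salts buffer, pH 7.4. FLIPR recorded Ca2+ fluorescence over 5 min after agonist addition. Responses were normalized to 100 µM nicotine (100%) and unloaded cells (0%), and EC50 and intrinsic activity were derived from concentration-response curves.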

IMR-32 [19] = experiment: Cholinergic interactions was measured with FLIPR device on IMR-32 cells of human neuroblastoma clonal line, given as effective dose; type: functional, cell-based; outline: as §5
K177 cell line [20] = experiment: Cholinergic interactions was measured with FLIPR device on […] cells and given as EC50.; type: functional, cell-based; conditions: Homo sapiens; outline: as §5
K177 cell line [21] = experiment: Cholinergic interactions was measured with FLIPR device on […] cells and given as Intrinsic activity; type: functional, Homo sapiens; outline: as §5
Mus musculus [22] = experiment: Maximal nontoxic dose of the compound, done on mouse; sc; type: functional; outline: as §1
Mus musculus [23] = experiment: Minimal dose able to induce a statistically significant increase of the pain threshold, done on mouse; sc; type: functional; outline: as §2
TE-671 [24] = experiment: Cholinergic interactions was measured with FLIPR device on TE671 cells and given as Intrinsic activity; type: functional, Homo sapiens; outline: as §5
TE-671 [25] = experiment: Cholinergic interactions was measured with FLIPR device on TE671 cells and given as Effective dose; type: functional, cell-based; conditions: Homo sapiens; outline: as §5
Mus musculus [26] = experiment: 15.5 Licking latency was measured after 15 min treatment (at dose=5 mg/kg) by using mouse hot plate test; type: functional; outline: as §3
Mus musculus [27] = experiment: Licking latency was measured after 30 min treatment (at dose=5 mg/kg) by using mouse hot plate test; type: functional; outline: as §3
Mus musculus [28] = experiment: Licking latency was measured before treatment (at dose=5 mg/kg) by using mouse hot plate test; type: functional; outline: as §4
Mus musculus [29] = experiment: Licking latency was measured after 45 min treatment (at dose=5 mg/kg) by using mouse hot plate test; type: functional; outline: as §3
Mus musculus [30] = experiment: Licking latency was measured after 15 min treatment (at dose=5 mg/kg) by using mouse hot plate test; type: functional; outline: as §3

Row | SMILES | MNTD (Mus musculus [1]) [mg/kg] | Licking latency (Mus musculus [3]) [s] | Licking latency (Mus musculus [4]) [s] | Licking latency (Mus musculus [6]) [s] | Licking latency (Mus musculus [9]) [s] | MAD (Mus musculus [11]) [mg/kg] | Analgesic efficacy compared to epibatidine (Mus musculus [16]) [%] | Analgesic efficacy compared to morphine (Mus musculus [17]) [%] | also measured
1 | CCC(=O)N1CC2CCC(C1)N2c1ccc(Cl)nn1 | >50 | 16 | 16.1 | 15.8 | 16.7 |  |  |  | MAD (Mus musculus [2]): inactive; Licking latency (Mus musculus [5]): 14 s; Licking latency (Mus musculus [7]): 14.6 s; Licking latency (Mus musculus [8]): 17 s; Licking latency (Mus musculus [10]): 13 s
2 | Clc1ccc(N2C3CCC2CN(Cc2ccccc2)C3)nn1 | >50 |  |  |  |  |  |  |  | MAD (Mus musculus [2]): inactive; Licking latency (Mus musculus [5]): 17.6 s; Licking latency (Mus musculus [7]): 14.8 s; Licking latency (Mus musculus [8]): 17.2 s; Licking latency (Mus musculus [10]): 15.3 s
3 | CCN1C2CCC1CN(c1ccc(Cl)nn1)C2 | 20 | 19.3 | 16.4 | 13.2 | 18.4 | 10 | 74 | 61 | Licking latency (Mus musculus [12]): 26 s; Licking latency (Mus musculus [13]): 20.8 s; Licking latency (Mus musculus [14]): 14.3 s; Licking latency (Mus musculus [15]): 20.5 s
4 | Clc1ccc(C2CC3CC[C@H]2N3)cn1 (stereo partly specified) [EPIBATIDINE] |  |  |  |  |  |  |  |  | Intrinsic activity (IMR-32 [18]): 145.6%; pEC50 (IMR-32 [19]): 7.47; pEC50 (K177 cell line [20]): 6.46; Intrinsic activity (K177 cell line [21]): 148.1%; MNTD (Mus musculus [22]): 0.007 mg/kg; MAD (Mus musculus [23]): 0.001 mg/kg; Efficacy (Mus musculus [16]): 100%; Efficacy (Mus musculus [17]): 82%; Intrinsic activity (TE-671 [24]): 79.5%; pEC50 (TE-671 [25]): 5.90
5 | Clc1cncc(N2CC3CCC(C2)N3)n1 | 15 | 24.6 | 22.3 | 13.6 | 22.5 | 5 | 70 | 57 | Licking latency (Mus musculus [26]): 19.7 s; Licking latency (Mus musculus [27]): 15.5 s; Licking latency (Mus musculus [28]): 15.1 s; Licking latency (Mus musculus [29]): 15.7 s
6 | CN1CC[C@]23c4c5ccc(O)c4O[C@H]2[C@@H](O)C=C[C@H]3[C@H]1C5 [MORPHINE] | 20 |  |  |  |  | 2 | 122 | 100 | 
7 | Clc1ccnc(N2CC3CCC(C2)N3)n1 | 15 | 26.3 | 22.1 | 14.6 | 21.2 | 5 | 75 | 60 | Licking latency (Mus musculus [27]): 17.8 s; Licking latency (Mus musculus [28]): 15 s; Licking latency (Mus musculus [30]): 20.5 s; Licking latency (Mus musculus [29]): 15.6 s
